Tested on: U2OS
Assay: Multiplex assay against U2OS
Assay type: toxicity, cell-based
Conditions: human
How it was run: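 Four dyes were applied at seeding to live cells: Hoechst33342, BioTracker Green Microtubule Cytoskeleton Dye, MitoTracker Red and Annexin V Alexa Fluor 680. Imaging after compound addition used a CQ1 microscope at 37°C and 5% CO2. CellPathfinder machine-learning gating then sorted cells into Hoechst high-intensity objects or normal cells, normal cells into healthy, pyknosed or fragmented nuclei, and pyknosed cells into mitotic or apoptotic, with tubulin, mitochondrial-mass and membrane-permeability phenotypes given as per cents of healthy-nucleus cells.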

[1] = 12 h, 1 µM, compound concentration 1 uM, replicate 1
[2] = 12 h, 1 µM, compound concentration 1 uM, replicate 2
[3] = 12 h, 10 µM, compound concentration 10 uM, replicate 1
[4] = 12 h, 10 µM, compound concentration 10 uM, replicate 2
[5] = 24 h, 1 µM, compound concentration 1 uM, replicate 1
[6] = 24 h, 1 µM, compound concentration 1 uM, replicate 2
[7] = 24 h, 10 µM, compound concentration 10 uM, replicate 1

C[C@@H](Oc1cc(-n2cnc3ccc(CN4CCN(C)CC4)cc32)sc1C(N)=O)c1ccccc1C(F)(F)F [GSK-461364]
Population Apoptotic (%) [1]: 55% | Population Fragmented Nuclei (%) [1]: 13% | Population Healthy Nuclei (%) [1]: 70% | Population Hoechst High Intensity Objects (%) [1]: 7% | Population Membrane Permeable-Phenotype (%) [1]: 7% | Population Mitochondria Different-Phenotype (%) [1]: 60% | Population Mitotic Cells (%) [1]: 45% | Population Normal (%) [1]: 92% | Population Pyknosed Nuclei (%) [1]: 15% | Population Tubulin-Different-Phenotype (%) [1]: 84% | Total Cell Count [1]: 153 | Population Apoptotic (%) [2]: 12% | Population Fragmented Nuclei (%) [2]: 12% | Population Healthy Nuclei (%) [2]: 71% | Population Hoechst High Intensity Objects (%) [2]: 4% | Population Membrane Permeable-Phenotype (%) [2]: 12% | Population Mitochondria Different-Phenotype (%) [2]: 35% | Population Mitotic Cells (%) [2]: 87% | Population Normal (%) [2]: 95% | Population Pyknosed Nuclei (%) [2]: 16% | Population Tubulin-Different-Phenotype (%) [2]: 30% | Population Apoptotic (%) [3]: 58% | Population Fragmented Nuclei (%) [3]: 14% | Population Healthy Nuclei (%) [3]: 40% | Population Hoechst High Intensity Objects (%) [3]: 9% | Population Membrane Permeable-Phenotype (%) [3]: 81% | Population Mitochondria Different-Phenotype (%) [3]: 100% | Population Mitotic Cells (%) [3]: 41% | Population Normal (%) [3]: 90% | Population Pyknosed Nuclei (%) [3]: 44% | Population Tubulin-Different-Phenotype (%) [3]: 100% | Total Cell Count [3]: 137 | Population Apoptotic (%) [4]: 40% | Population Fragmented Nuclei (%) [4]: 13% | Population Healthy Nuclei (%) [4]: 55% | Population Membrane Permeable-Phenotype (%) [4]: 71% | Population Mitotic Cells (%) [4]: 59% | Population Pyknosed Nuclei (%) [4]: 31% | Population Apoptotic (%) [5]: 78% | Population Fragmented Nuclei (%) [5]: 16% | Population Healthy Nuclei (%) [5]: 65% | Population Hoechst High Intensity Objects (%) [5]: 6% | Population Membrane Permeable-Phenotype (%) [5]: 8% | Population Mitochondria Different-Phenotype (%) [5]: 65% | Population Mitotic Cells (%) [5]: 21% | Population Normal (%) [5]: 93% | Population Pyknosed Nuclei (%) [5]: 17% | Population Tubulin-Different-Phenotype (%) [5]: 91% | Population Apoptotic (%) [6]: 50% | Population Fragmented Nuclei (%) [6]: 14% | Population Healthy Nuclei (%) [6]: 68% | Population Hoechst High Intensity Objects (%) [6]: 4% | Population Membrane Permeable-Phenotype (%) [6]: 18% | Population Mitochondria Different-Phenotype (%) [6]: 35% | Population Mitotic Cells (%) [6]: 50% | Population Normal (%) [6]: 95% | Population Tubulin-Different-Phenotype (%) [6]: 28% | Population Apoptotic (%) [7]: 90% | Population Fragmented Nuclei (%) [7]: 23% | Population Healthy Nuclei (%) [7]: 21% | Population Hoechst High Intensity Objects (%) [7]: 8% | Population Membrane Permeable-Phenotype (%) [7]: 92% | Population Mitochondria Different-Phenotype (%) [7]: 100%
